Values after ≈ are worked out from the molar mass of the structure shown.
Tested on: not listed separately
Experiment: Stability at -10 to 40 degC after 24 hrs by FPLC assay
Assay type: physicochemical
Details: not given
In short: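 Prodrugs held in Luria Broth (pH 7.2) for 24 h at temperatures between -10 and 40 °C. Release of triclosan monitored by FPLC with UV detection.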

| Structure (SMILES) | Stability |
| --- | --- |
| NC(=O)CCC(=O)Oc1cc(Cl)ccc1Oc1ccc(Cl)cc1Cl | Stable |
| O=C(O)CCCC(=O)Oc1cc(Cl)ccc1Oc1ccc(Cl)cc1Cl | Stable |
| O=C(Oc1cc(Cl)ccc1Oc1ccc(Cl)cc1Cl)c1cccnc1 | Stable |
| C[n+]1cccc(C(=O)Oc2cc(Cl)ccc2Oc2ccc(Cl)cc2Cl)c1.[Cl-] | Stable |
| CN(C)CCOC(=O)CCCC(=O)Oc1cc(Cl)ccc1Oc1ccc(Cl)cc1Cl | Stable |
| C[N+](C)(C)CCOC(=O)CCCC(=O)Oc1cc(Cl)ccc1Oc1ccc(Cl)cc1Cl.[Cl-] | Stable |
| CC(=O)CCC(=O)Oc1cc(Cl)ccc1Oc1ccc(Cl)cc1Cl | Stable |
| CCCCC(=O)Oc1cc(Cl)ccc1Oc1ccc(Cl)cc1Cl | Stable |
| Oc1cc(Cl)ccc1Oc1ccc(Cl)cc1Cl [TRICLOSAN] | Stable |

Tested on: Plasmodium falciparum
Experiment: Antimalarial activity against chloroquine-sensitive Plasmodium falciparum FCK2
Assay type: functional, organism-based
Details: not given

| Structure (SMILES) | IC50 [nM] | MIC [µM] |
| --- | --- | --- |
| NC(=O)CCC(=O)Oc1cc(Cl)ccc1Oc1ccc(Cl)cc1Cl | 6700 | 27.9 (≈ 10.8 µg/mL) |
| O=C(O)CCCC(=O)Oc1cc(Cl)ccc1Oc1ccc(Cl)cc1Cl | 520 | 4.8 (≈ 1.94 µg/mL) |
| O=C(Oc1cc(Cl)ccc1Oc1ccc(Cl)cc1Cl)c1cccnc1 | 1150 | 9.7 (≈ 3.83 µg/mL) |
| C[n+]1cccc(C(=O)Oc2cc(Cl)ccc2Oc2ccc(Cl)cc2Cl)c1.[Cl-] | 2070 | 13.7 |
| CN(C)CCOC(=O)CCCC(=O)Oc1cc(Cl)ccc1Oc1ccc(Cl)cc1Cl | 620 | 7.9 (≈ 3.75 µg/mL) |
| C[N+](C)(C)CCOC(=O)CCCC(=O)Oc1cc(Cl)ccc1Oc1ccc(Cl)cc1Cl.[Cl-] | 3020 | 19.7 |
| CC(=O)CCC(=O)Oc1cc(Cl)ccc1Oc1ccc(Cl)cc1Cl | 680 | 6.2 (≈ 2.4 µg/mL) |
| CCCCC(=O)Oc1cc(Cl)ccc1Oc1ccc(Cl)cc1Cl | 8900 | 33.8 (≈ 12.6 µg/mL) |
| Oc1cc(Cl)ccc1Oc1ccc(Cl)cc1Cl [TRICLOSAN] | 2290 | 17.6 (≈ 5.1 µg/mL) |

Tested on: Escherichia coli
Experiment: Antibacterial activity against wild type Escherichia coli K12 after 12 hrs by microdilution method
Assay type: functional, organism-based
Details: K12, 12 h
In short: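 Wild-type K12 grown in LB to mid-log, diluted 100-fold; 100 µl used to inoculate tubes of 10 mL LB containing inhibitor (stocks about 10 mM in DMSO). IC50 is the mean of at least three sets; values are means ± SD of at least three experiments in duplicate.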

| Structure (SMILES) | IC50 [nM] | MIC [µM] |
| --- | --- | --- |
| NC(=O)CCC(=O)Oc1cc(Cl)ccc1Oc1ccc(Cl)cc1Cl | 220 | 0.6 (≈ 0.233 µg/mL) |
| O=C(O)CCCC(=O)Oc1cc(Cl)ccc1Oc1ccc(Cl)cc1Cl | 330 | 0.75 (≈ 0.303 µg/mL) |
| O=C(Oc1cc(Cl)ccc1Oc1ccc(Cl)cc1Cl)c1cccnc1 | 3100 | 9 (≈ 3.55 µg/mL) |
| C[n+]1cccc(C(=O)Oc2cc(Cl)ccc2Oc2ccc(Cl)cc2Cl)c1.[Cl-] | 3600 | 10.2 |
| CN(C)CCOC(=O)CCCC(=O)Oc1cc(Cl)ccc1Oc1ccc(Cl)cc1Cl | 260 | 0.55 (≈ 0.261 µg/mL) |
| C[N+](C)(C)CCOC(=O)CCCC(=O)Oc1cc(Cl)ccc1Oc1ccc(Cl)cc1Cl.[Cl-] | 420 | 1 |
| CC(=O)CCC(=O)Oc1cc(Cl)ccc1Oc1ccc(Cl)cc1Cl | 77000 | – |
| CCCCC(=O)Oc1cc(Cl)ccc1Oc1ccc(Cl)cc1Cl | 140000 | – |
| Oc1cc(Cl)ccc1Oc1ccc(Cl)cc1Cl [TRICLOSAN] | 750 | 1 (≈ 0.29 µg/mL) |

Tested on: Plasmodium falciparum
Experiment: Stability assessed as half life of prodrug disappearance in Plasmodium falciparum culture
Assay type: ADME, organism-based
Details: in vivo
In short: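 Synchronized young-trophozoite cultures treated with prodrug for 0, 0.5, 3, 6, 12, 18, 24 and 36 h. Parasites isolated into PBS, processed by solid-phase extraction, then analysed by C18 reverse-phase FPLC with absorbance at 230 nm. Half-life derived from loss of the prodrug peak.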

| Structure (SMILES) | t1/2 [min] |
| --- | --- |
| O=C(O)CCCC(=O)Oc1cc(Cl)ccc1Oc1ccc(Cl)cc1Cl | 570 |
| CN(C)CCOC(=O)CCCC(=O)Oc1cc(Cl)ccc1Oc1ccc(Cl)cc1Cl | 567 |
| CC(=O)CCC(=O)Oc1cc(Cl)ccc1Oc1ccc(Cl)cc1Cl | 572 |

Tested on: Escherichia coli
Experiment: Stability assessed as half life of prodrug disappearance in Escherichia coli culture
Assay type: ADME, organism-based
Details: in vivo
In short: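 E. coli cultures exposed to prodrug for 0, 2, 5, 10 and 20 min, then pelleted at 4 °C, washed in LB and resuspended in 50 mM Tris pH 7.5. Extracts cleaned by solid-phase extraction with methanol elution, then run on C18 reverse-phase FPLC with isocratic acetonitrile and UV detection at 230 nm. Half-life taken from prodrug disappearance.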

| Structure (SMILES) | t1/2 [min] |
| --- | --- |
| NC(=O)CCC(=O)Oc1cc(Cl)ccc1Oc1ccc(Cl)cc1Cl | 12 |
| O=C(O)CCCC(=O)Oc1cc(Cl)ccc1Oc1ccc(Cl)cc1Cl | 9 |
| CN(C)CCOC(=O)CCCC(=O)Oc1cc(Cl)ccc1Oc1ccc(Cl)cc1Cl | 6 |
| C[N+](C)(C)CCOC(=O)CCCC(=O)Oc1cc(Cl)ccc1Oc1ccc(Cl)cc1Cl.[Cl-] | 8 |

Reference: ChEMBL document CHEMBL1150299, “Design, synthesis, and application of novel triclosan prodrugs as potential antimalarial and antibacterial agents” (Bioorg Med Chem, 2008)
